Source: PubChem (Broad Institute)
An excerpt weighted towards active compounds, which were near 2% of everything screened.
ARNT TACC3 PPI: disrupts binding between human ARNT and TACC3; Q9Y6A5; AlphaScreen His-ARNT PAS-B/GST-TACC3 binding, luminescence; TACC3 fragment carries E629A point mutation; inhibition, % at 9.99 µM; hit rate 0.66% among 390,000;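 active = mean inhibition of replicates at least 50% and at least half of replicates each reaching 50%; inconclusive = half or more replicates reach 50% but mean below 50%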;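 also: 0% = complete ARNT plus TACC3 wells and 100% = ARNT alone without TACC3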
HIF activator: HIF pathway transcriptional activation. activation, % at 7.5 µM (by protocol). hit rate 0.32% among 300,000. U2OS HRE-luciferase reporter, luminescence; normalized: DMSO 0%, desferrioxamine 100%;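 active = mean activation of at least 10% of the iron chelator positive control signal, with at least half of replicates also reaching 10%; inconclusive = mean and replicate majority disagree about reaching 10%; inactive = mean and most replicates under 10%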
T cruzi repl: blocks replication of Trypanosoma cruzi; T. cruzi beta-gal in NIH3T3, luminescence, 90 h; inhibition, % (test concentration not listed); hit rate 1.4% among 300,000; AID 1885;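 active = mean inhibition across valid replicates above about 55%, limit read from the data; inconclusive = mean below that limit but half or more replicates reach it; inactive = mean below it, under half of replicates reach it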;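 also: signal also drops with host cell toxicity which is not excluded here; 0% = plate median of DMSO wells and 100% = zero luminescence signal; higher percent means less beta-gal luminescence so fewer parasites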
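Test system: β-gal T. cruzi (Tulahuen C4) inside NIH/3T3 cells / Quantity: 5,000 cells/well / Measured by: luminescence from GalScreen with 0.05% NP40, read after 60 min / Medium: DMEM plus 2% FBS / Measure: parasite load inhibition, % / Reagent: Tulahuen C4 trypomastigotes, 5000/well / Schedule: co-culture of at least 90 h after 3 h attachment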
AI-2 QS mod: Vibrio harveyi AI-2 quorum sensing modulation; hit rate 0.4% among 300,000; activity change, % at 7.5 µM; Vibrio harveyi JMH597 AI-2 luminescence/OD600 ratio, 9 h; active compounds read low; strain lacks LuxN and CqsS sensors; 0 = neutral-control median; in the data active = activity change below about -75%, passing the limit was not always enough; inconclusive = no clear call, values can overlap the other calls;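 also: luminescence divided by OD600 gain over 9 h not by final OD600 alone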
Starred values were filed as active, the others as inactive; u = inconclusive; x = no result given; + = active, no number.

SMILES	ARNT TACC3 PPI	HIF activator	T cruzi repl	AI-2 QS mod
C[C@@H]1CN([C@@H](C)CO)S(=O)(=O)c2ccc(Br)cc2O[C@@H]1CN(C)C(=O)c1cnccn1	3	x	x	x
O=C(NC1CCCC1)C(c1ccncc1)N(Cc1ccco1)C(=O)c1ccc(-c2ccccc2)[nH]1 (stereo not given)	-3	4	56*	21
CCCC(=O)NC(=S)Nc1cccc(C(C)=O)c1	-7	0	-11	-78*
c1ccc(CCn2nnnc2C(c2cccnc2)N2CCN(c3nc4ccccc4s3)CC2)cc1 (stereo not given)	11	x	60*	21
Brc1cc2c(cc1Br)OCCOCCOCCOCCO2	6	0	3	3
COc1ccc2[nH]c(C(=O)N3CCCN(Cc4ccc(F)cc4)CC3)cc2c1	-2	-1	60*	-1
CC(=O)NC(=S)Nc1ccc(S(=O)(=O)N(C)Cc2ccccc2)cc1	9	0	68*	12
N#Cc1cccc(-c2ccc3c(c2)[C@@H]2[C@@H](CCN2Cc2ccncc2)[C@@H](CO)N3)c1	25*	x	x	x
O=C(NCC(c1ccco1)N1CCCC1)c1ccccc1Sc1ccc(C(F)(F)F)cc1[N+](=O)[O-] (stereo not given)	15	0	56*	18
COc1ccc(NC(=O)N(C)C[C@@H]2Oc3ccc(NC(=O)NC4CCCCC4)cc3CC(=O)N([C@H](C)CO)C[C@H]2C)cc1	0	x	x	x
CC(O)CNc1nc2sc3c(c2c(=O)n1CCc1ccccc1)CCCCC3 (stereo not given)	x	0	57*	42
Cc1cc(SCC(=O)N/N=C/c2ccc(O)c(O)c2O)c(C)cc1Br	-3	36*	28	0
Cc1cc2c(NC(=O)Nc3ccc(C(F)(F)F)cc3)cccc2nn1	21	0	69*	22
Cc1cccc(N(CC(=O)NC2CCCC2)C(=O)c2cc3cc4cccc(C)c4nc3s2)c1C	-13	0	57*	21
Cc1nnc(NC(=O)c2ccc3ccccc3c2)o1	52*	x	x	x
Cc1noc(C)c1S(=O)(=O)Nc1ccc2c(c1)C(=O)N([C@H](C)CO)C[C@@H](C)[C@H](CN(C)C(=O)Nc1ccc3c(c1)OCO3)O2	2	x	x	x
C[C@H]1CN([C@@H](C)CO)C(=O)c2cccc(NC(=O)c3ccc(-c4nccs4)cc3)c2O[C@H]1CN(C)Cc1ccc(Cl)c(Cl)c1	27	x	x	x
O=C(C[C@@H]1C=C[C@@H](NC(=O)Nc2ccc3c(c2)OCO3)[C@H](CO)O1)NCc1ccc(F)cc1	-2	x	x	x
C[C@@H]1CCCCO[C@H](CN(C)C(=O)Nc2cccc3ccccc23)[C@@H](C)CN([C@@H](C)CO)C(=O)c2cc(NC(=O)c3ccccc3)ccc2O1	5	x	x	x
O=C(N/N=C\c1ccc([N+](=O)[O-])o1)C1COc2ccccc2O1 (stereo not given)	2	-1	61*	-87*
Cc1nnc(SCc2ccc(Cl)cc2)nc1/C=C/N(C)C	1	0	61*	15
CCC(C)NCCOCCOc1ccc(F)cc1 (stereo not given)	-9	1	55*	-11
CO[C@@H]1CN(C)C(=O)c2cc(NC(C)=O)ccc2OC[C@H](C)N(C(=O)C2CC2)C[C@H]1C	-9	x	x	x
O=C(Nc1ccncc1)Nc1ccc(Br)cc1Cl	-6	0	56*	-2
Cc1cccc(Nc2ncnc(N)c2[N+](=O)[O-])n1	1	0	-13	29
SMILES	ARNT TACC3 PPI	HIF activator	T cruzi repl	AI-2 QS mod
Clc1ccc(-c2noc(CN(Cc3ccccn3)CC3CCCO3)n2)cc1 (stereo not given)	4	0	0	-4
NCCCNC(=O)c1ccc(/C=N/O)nc1	78*	-1	-4	7
C[C@H]1CN([C@@H](C)CO)C(=O)c2cc(-c3cccc(F)c3)cnc2O[C@@H]1CN(C)S(=O)(=O)c1cccc(F)c1	0	x	x	x
C[C@@H]1CN([C@H](C)CO)S(=O)(=O)c2ccc(C#C[C@@H](C)O)cc2O[C@H]1CN(C)C(=O)C1CC1	-6	x	x	x
COc1cccc(C(=O)Nc2ccc3c(c2)C(=O)N(C)[C@H]2CC[C@H](CC(=O)NCCCN4CCOCC4)O[C@@H]2CO3)c1	7	x	x	x
CC(C)NC(=O)N(C)C[C@H]1Oc2ccc(NC(=O)CCN3CCOCC3)cc2C(=O)N([C@@H](C)CO)C[C@H]1C	-7	x	x	x
CC1(c2cc([N+](=O)[O-])cc([N+](=O)[O-])c2)CC(C)(C)N(C(=O)c2ccccc2)c2ccccc21 (stereo not given)	21	-1	67*	21
Nc1nc2ccc(Oc3ccccc3)cc2s1	1	2	-29	-81*
COc1ccc(-n2cc(CN(C)C(C)c3ccncn3)c(-c3cccc(F)c3)n2)cc1 (stereo not given)	-4	0	66*	18
CCn1ccnc1CN(C)Cc1cn(-c2ccc(C)cc2)nc1-c1cccc(C)c1	5	1	66*	41
Cc1ccc(-c2cnc3c(c2)C(=O)N([C@H](C)CO)C[C@H](C)[C@H](CN(C)C(=O)c2cccc(F)c2)O3)cc1	5	x	x	x
C[C@H](CO)N1C[C@H](C)[C@@H](CN(C)S(=O)(=O)c2cn(C)cn2)Oc2ccc(NC(=O)Nc3ccc(C(F)(F)F)cc3)cc2C1=O	-9	x	x	x
COCC(=O)Nc1ccc2c(c1)[C@H]1C[C@H](CC(=O)NCc3ccncc3)O[C@H](CO)[C@H]1O2	-1	x	x	x
COc1cc(OC)c(OC)cc1/C=C1\CC(C)C/C(=C\c2cc(OC)c(OC)cc2OC)C1=O (stereo not given)	-14	3	59*	18
COc1ccccc1Nc1nc(NCCO)nc(N2CCCC2)n1	+	0	-11	4
Oc1ccc(-c2cc(-c3ccc(O)cc3)nc(-c3ccccc3)n2)cc1	2	1	55*	19
Cc1cc(N/N=C/c2ccc(O)cc2)c2cccc(C)c2n1	1	6	47	1
O=C(CC1SC(N2CCCC2)=NC1=O)Nc1ccc(C(=O)Nc2ncccc2O)cc1 (stereo not given)	20	20*	-11	16
COc1cc(CN2CCCC(CO)(Cc3cccc(Cl)c3)C2)cc2c1OCO2 (stereo not given)	6	-1	55*	-9
COc1cccc(/C=N/NC(=O)c2ccc(=O)n(C)c2)c1O	15	0	-17	3
COc1ccc(NC(=O)Nc2ccc3c(c2)[C@H]2C[C@H](CC(=O)N4CCc5ccccc5C4)O[C@H](CO)[C@H]2O3)cc1	16	x	x	x
Oc1c(C(Nc2ccccn2)c2ccccn2)ccc2cccnc12 (stereo not given)	x	14*	55*	u
O=C(NCCN1CCCC1)c1ccccc1Cl	-20	1	2	24
Cc1ccc(C(=O)NCCc2nc3ccccc3[nH]2)cc1[N+](=O)[O-]	-2	0	58*	4
Cc1c(-c2cccc(NC(=O)c3ccco3)c2)nc2ncccn12	13	1	65*	27
O=C(CSC1=NNC(c2ccccn2)S1)Nc1ccc(C(F)(F)F)cc1 (stereo not given)	76*	25*	18	14
Cc1ccc2nc(-c3ccccc3)cn2c1	-5	-2	-16	1
O=C(/C(=C\c1ccccc1)c1nc2ccccc2[nH]1)c1ccc(Cl)cc1	-2	3	37	30
O=C(C[C@H]1CC[C@H](NC(=O)CCN2CCCCC2)[C@H](CO)O1)NCc1ccc(Cl)c(Cl)c1	-10	x	x	x
